From ChEMBL document CHEMBL3351470, “Synthesis and Structure-Activity Relationships of α-Amino-γ-lactone Ketolides: A Novel Class of Macrolide Antibiotics” (2014)
Values after ≈ are worked out from the molar mass of the structure shown.

Tests used:
Assay type in all cases: functional
Streptococcus pyogenes [1] = test: Antibacterial activity against erythromycin-susceptible Streptococcus pyogenes by agar microdilution method
Method in brief: (§1)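 Strains from an in-house culture collection (Pliva Research Institute). MIC determined by agar microdilution following NCCLS standards and reported in μg/mL. Erythromycin-susceptible strains are listed as Ery-S; the panel also includes inducibly resistant (iMLS), constitutively resistant (MLSB) and efflux-resistant (M) strains.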

Haemophilus influenzae = test: Antibacterial activity against Haemophilus influenzae by agar microdilution method; method in brief: as §1
Streptococcus pneumoniae [2] = test: Antibacterial activity against efflux-resistant Streptococcus pneumoniae by agar microdilution method
Method in brief: (§2)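 Agar microdilution MIC following NCCLS standards; strains taken from the Pliva Research Institute culture collection. Panel grouped by phenotype: erythromycin-susceptible, inducibly MLS-resistant (iMLS), constitutively MLSB-resistant and efflux-resistant (M). Azithromycin, telithromycin and cethromycin tested alongside as references. MIC reported in μg/mL.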

Streptococcus pyogenes [3] = test: Antibacterial activity against efflux-resistant Streptococcus pyogenes by agar microdilution method; method in brief: as §2
Streptococcus pyogenes [4] = test: Antibacterial activity against macrolide lincosamide- streptogramin B inducibly-resistant Streptococcus pyogenes by agar microdilution method; method in brief: as §2
Staphylococcus aureus [5] = test: Antibacterial activity against macrolide lincosamide- streptogramin B-resistant Staphylococcus aureus by agar microdilution method; method in brief: as §2
Staphylococcus aureus [6] = test: Antibacterial activity against macrolide lincosamide- streptogramin B inducibly-resistant Staphylococcus aureus by agar microdilution method; method in brief: as §2
Streptococcus pneumoniae [7] = test: Antibacterial activity against erythromycin-susceptible Streptococcus pneumoniae by agar microdilution method; method in brief: as §1
Staphylococcus aureus [8] = test: Antibacterial activity against erythromycin-susceptible Staphylococcus aureus by agar microdilution method; method in brief: as §1
Streptococcus pneumoniae [9] = test: Antibacterial activity against macrolide lincosamide- streptogramin B inducibly-resistant Streptococcus pneumoniae by agar microdilution method; method in brief: as §2

| Structure (SMILES) | MIC (Streptococcus pyogenes [1]) [µg/mL] | MIC (Haemophilus influenzae) [µg/mL] | MIC (Streptococcus pneumoniae [2]) [µg/mL] | MIC (Streptococcus pyogenes [3]) [µg/mL] | MIC (Streptococcus pyogenes [4]) [µg/mL] | MIC (Staphylococcus aureus [5]) [µg/mL] | MIC (Staphylococcus aureus [6]) [µg/mL] | MIC (Streptococcus pneumoniae [7]) [µg/mL] | MIC (Staphylococcus aureus [8]) [µg/mL] | MIC (Streptococcus pneumoniae [9]) [µg/mL] |
| --- | --- | --- | --- | --- | --- | --- | --- | --- | --- | --- |
| CC[C@H]1OC(=O)[C@H](C)C(=O)[C@H](C)[C@@H](O[C@@H]2O[C@H](C)C[C@H](N(C)C)[C@H]2O)[C@](C)(OC)C[C@@H](C)C(=O)[C@H](C)[C@H]2N(CCCCn3cnc(-c4cccnc4)c3)C(=O)O[C@]12C [TELITHROMYCIN] | ≤ 0.06 | 2 (≈ 2.46 µM) | 0.5 (≈ 0.616 µM) | 0.25 (≈ 0.308 µM) | 4 (≈ 4.93 µM) | > 64 | 0.5 (≈ 0.616 µM) | ≤ 0.06 | ≤ 0.125 | ≤ 0.125 |
| CC[C@H]1OC(=O)[C@H](C)C(=O)[C@H](C)[C@@H](O[C@@H]2O[C@H](C)C[C@H](N(C)C)[C@H]2O)[C@](C)(OC)C[C@@H](C)C(=O)[C@H](C)[C@H]2C(NC(=O)CCc3cccnc3)C(=O)O[C@@]21C (stereo not given in full) | ≤ 0.125 | 8 (≈ 10.5 µM) | 2 (≈ 2.63 µM) | 2 (≈ 2.63 µM) | 4 (≈ 5.26 µM) | > 64 | 4 (≈ 5.26 µM) | ≤ 0.125 | 2 (≈ 2.63 µM) | 4 (≈ 5.26 µM) |
